One experiment deals with T1, sEH (Mus musculus, UniProt P34914).
T1 sequence (P34914 1-554): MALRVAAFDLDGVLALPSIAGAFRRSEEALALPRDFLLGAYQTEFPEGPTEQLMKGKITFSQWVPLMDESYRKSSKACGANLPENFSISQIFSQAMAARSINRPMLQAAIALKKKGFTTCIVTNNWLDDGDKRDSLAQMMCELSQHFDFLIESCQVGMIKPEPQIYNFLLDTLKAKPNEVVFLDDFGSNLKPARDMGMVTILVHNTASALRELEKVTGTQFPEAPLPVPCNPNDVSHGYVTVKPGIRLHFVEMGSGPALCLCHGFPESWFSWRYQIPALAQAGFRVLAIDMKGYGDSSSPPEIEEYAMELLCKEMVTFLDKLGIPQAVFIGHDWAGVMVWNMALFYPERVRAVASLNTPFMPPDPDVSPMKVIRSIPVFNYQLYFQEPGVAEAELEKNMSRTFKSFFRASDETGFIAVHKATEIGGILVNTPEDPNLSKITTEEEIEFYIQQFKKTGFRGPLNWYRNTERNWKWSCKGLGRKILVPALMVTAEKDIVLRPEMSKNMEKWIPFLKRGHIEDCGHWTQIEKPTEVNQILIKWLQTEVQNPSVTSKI
In words: In vivo target engagement: residual sEH activity. As to conditions: mice, 1 mg/kg i.p. in DMSO, 4 h after dosing.

Another experiment deals with T2, human CES2 (Homo sapiens, UniProt O00748).
T2 sequence (O00748 27-559): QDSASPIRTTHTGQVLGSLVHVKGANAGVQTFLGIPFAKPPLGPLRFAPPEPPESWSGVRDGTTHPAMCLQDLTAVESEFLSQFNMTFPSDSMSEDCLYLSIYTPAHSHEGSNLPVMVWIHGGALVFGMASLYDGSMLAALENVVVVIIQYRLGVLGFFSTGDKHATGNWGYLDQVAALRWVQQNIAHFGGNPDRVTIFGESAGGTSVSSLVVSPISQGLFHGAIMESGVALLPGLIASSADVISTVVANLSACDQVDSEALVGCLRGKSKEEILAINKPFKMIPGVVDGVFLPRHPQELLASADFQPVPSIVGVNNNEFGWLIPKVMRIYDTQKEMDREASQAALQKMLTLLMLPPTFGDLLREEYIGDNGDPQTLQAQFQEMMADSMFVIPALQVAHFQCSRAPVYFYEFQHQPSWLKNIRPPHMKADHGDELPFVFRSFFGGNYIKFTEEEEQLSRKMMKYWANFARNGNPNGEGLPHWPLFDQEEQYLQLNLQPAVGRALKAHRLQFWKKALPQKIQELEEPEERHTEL
In words: Esterase assay, CES2. In kind it is biochemical. The gist of the method:
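Crude recombinant human CES2 extract was used with 5 min inhibitor preincubation in 0.1 M sodium phosphate, pH 8, 0.1 mg/mL BSA, 2% final DMSO. Substrate was cyano(6-methoxynaphthalen-2-yl)methyl acetate (50 μM final). […] Triplicates.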

In another experiment the target is T3, mouse FAAH (Mus musculus, UniProt O08914).
T3 sequence (O08914 1-579): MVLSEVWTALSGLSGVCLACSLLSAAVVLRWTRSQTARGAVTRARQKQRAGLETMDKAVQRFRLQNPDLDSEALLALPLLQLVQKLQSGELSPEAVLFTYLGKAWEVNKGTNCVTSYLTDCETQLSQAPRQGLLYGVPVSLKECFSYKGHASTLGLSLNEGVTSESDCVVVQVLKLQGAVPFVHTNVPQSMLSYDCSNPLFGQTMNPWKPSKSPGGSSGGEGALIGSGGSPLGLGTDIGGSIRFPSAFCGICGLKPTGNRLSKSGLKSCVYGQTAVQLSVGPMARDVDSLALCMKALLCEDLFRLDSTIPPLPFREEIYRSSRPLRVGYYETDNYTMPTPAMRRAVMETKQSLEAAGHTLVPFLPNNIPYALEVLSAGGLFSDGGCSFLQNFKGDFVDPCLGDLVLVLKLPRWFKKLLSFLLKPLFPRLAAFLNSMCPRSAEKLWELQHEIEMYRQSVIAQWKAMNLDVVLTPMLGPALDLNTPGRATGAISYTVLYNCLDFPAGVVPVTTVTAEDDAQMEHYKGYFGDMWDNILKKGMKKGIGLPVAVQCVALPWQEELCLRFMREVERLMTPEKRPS
In words: FAAH fluorescent inhibition assay, mouse crude tissue homogenate. In kind it is biochemical. As to conditions: FAAH IC50 (5 min pre-incubation).

The results in this text go back to PMC6210075 (ACS Omega, 2018).

The term IC50 denotes the concentration that gives 50% inhibition. Low values mean greater potency in that assay, high ones weaker potency in that assay.

For the compound `O=C(Nc1cccnc1)N1CCC(Cc2cccc(Oc3ccc(C(F)(F)F)cn3)c2)CC1` [PF-3845, reference compound], the “residual brain sEH activity, % of control” value at sEH was 63 ± 14%. Also, the IC50 on human CES2 came to 1100 nM.
At mouse FAAH, `O=C(Nc1ccc(C(F)(F)F)cc1F)N1CCC(Cc2cccc(Oc3ccc(C(F)(F)F)cn3)c2)CC1` [compound 18] gave an IC50 of over 10000 nM.
